# Assay results as given in ChEMBL document CHEMBL4842338, “System-oriented optimization of multi-target 2,6-diaminopurine derivatives: Easily accessible broad-spectrum antivirals active against flaviviruses, influenza virus and SARS-CoV-2” (Eur J Med Chem, 2021).
# The source made the active and inactive calls. The rule behind the calls is not given here.
# Key:
# [1] = Cytotoxicity against human Huh-7 cells assessed as reduction in cell viability by Celltiter-Glo luminescent cell viability assay; format: cell-based; details: Huh-7 cells
# How it was run: (§1)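 Compound-exposed cells assessed by CellTiter-Glo luminescence versus DMSO control; CC50 from dose-response.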
# [2] = tested on: dengue virus type 2; test: Antiviral activity against Dengue virus serotype 2 New Guinea C infected in pre-seeded Huh-7 cells assessed as inhibition of viral replication incubated for 72 hrs by immunodetection based secondary yield reduction assay; format: functional, organism-based; details: Dengue virus, New Guinea C, Huh-7, 72 h; read-out: IC50
# [3] = tested on: dengue virus type 2; test: Antiviral activity against Dengue virus serotype 2 New Guinea C infected in pre-seeded Huh-7 cells assessed as inhibition of viral replication incubated for 72 hrs by immunodetection based direct yield reduction assay; format: functional, organism-based; details: Dengue virus, New Guinea C, Huh-7, 72 h; read-out: IC50
# [4] = Selectivity index, ratio of CC50 for human Huh-7 cells to IC50 for Dengue virus serotype 2 New Guinea C infected in pre-seeded Huh-7 cells assessed as inhibition of viral replication incubated for 72 hrs by immunodetection based secondary yield reduction assay; format: toxicity, cell-based; details: read-out: Selectivity Index
# [5] = Selectivity index, ratio of CC50 for human Huh-7 cells to IC50 for Dengue virus serotype 2 New Guinea C infected in pre-seeded Huh-7 cells assessed as inhibition of viral replication incubated for 72 hrs by immunodetection based direct yield reduction assay; format: toxicity, cell-based; details: read-out: Selectivity Index
# How it was run: (§2)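 Direct yield reduction in Huh7 cells (7000/well), infected with 50 TCID₅₀ of DENV or ZIKV, or 25 TCID₅₀ of WNV. Adsorption 1 h at 37 °C, then virus removed and serial compound dilutions added. Incubated 72 h (DENV, ZIKV) or 48 h (WNV). Viral antigen immunodetected on the monolayer. IC₅₀ by non-linear regression, mean of three experiments. SI = CC₅₀ (Huh7, CellTiter-Glo luminescence)/IC₅₀.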
# [6] = Selectivity index, ratio of CC50 for human Huh-7 cells to IC50 for Dengue virus serotype 2 New Guinea C infected in pre-seeded Huh-7 cells assessed as inhibition of viral replication incubated for 72 hrs by immunodetection based plaque reduction assay; format: toxicity, cell-based; details: read-out: Selectivity Index
# [7] = tested on: Zika virus; test: Antiviral activity against Zika virus H/PF/2013 infected in pre-seeded Huh-7 cells assessed as inhibition of viral replication incubated for 72 hrs by immunodetection based secondary yield reduction assay; format: functional, organism-based; details: H/PF/2013, Huh-7, 72 h
# [8] = tested on: Zika virus; test: Antiviral activity against Zika virus H/PF/2013 infected in pre-seeded Huh-7 cells assessed as inhibition of viral replication incubated for 72 hrs by immunodetection based direct yield reduction assay; format: functional, organism-based; details: H/PF/2013, Huh-7, 72 h; how it was run: as §2
# [9] = tested on: Zika virus; test: Antiviral activity against Zika virus H/PF/2013 infected in pre-seeded Huh-7 cells assessed as inhibition of viral replication incubated for 72 hrs by immunodetection based plaque reduction assay; format: functional, organism-based; details: H/PF/2013, Huh-7, 72 h
# [10] = Selectivity index, ratio of CC50 for human Huh-7 cells to IC50 for Zika virus H/PF/2013 infected in pre-seeded Huh-7 cells assessed as inhibition of viral replication incubated for 72 hrs by immunodetection based secondary yield reduction assay; format: toxicity, cell-based; details: read-out: Selectivity Index
# [11] = Selectivity index, ratio of CC50 for human Huh-7 cells to IC50 for Zika virus H/PF/2013 infected in pre-seeded Huh-7 cells assessed as inhibition of viral replication incubated for 72 hrs by immunodetection based direct yield reduction assay; format: toxicity, cell-based; details: read-out: Selectivity Index; how it was run: as §2
# [12] = Selectivity index, ratio of CC50 for human Huh-7 cells to IC50 for Zika virus H/PF/2013 infected in pre-seeded Huh-7 cells assessed as inhibition of viral replication incubated for 72 hrs by immunodetection based plaque reduction assay; format: toxicity, cell-based; details: read-out: Selectivity Index
# [13] = tested on: West Nile virus; test: Antiviral activity against West Nile virus lineage 1 (Italy/2009) infected in pre-seeded Huh-7 cells assessed as inhibition of viral replication incubated for 48 hrs by immunodetection based direct yield reduction assay; format: functional, organism-based; details: West Nile virus, lineage 1 (Italy/2009), Huh-7, 48 h; read-out: IC50
# [14] = tested on: West Nile virus; test: Antiviral activity against West Nile virus lineage 1 (Italy/2009) infected in pre-seeded Huh-7 cells assessed as inhibition of viral replication incubated for 48 hrs by immunodetection based plaque reduction assay; format: functional, organism-based; details: Huh-7, 48 h
# [15] = Selectivity index, ratio of CC50 for human Huh-7 cells to IC50 for West Nile virus lineage 1 (Italy/2009) infected in pre-seeded Huh-7 cells assessed as inhibition of viral replication incubated for 48 hrs by immunodetection based direct yield reduction assay; format: toxicity, cell-based; details: read-out: Selectivity Index; how it was run: as §2
# [16] = Selectivity index, ratio of CC50 for human Huh-7 cells to IC50 for West Nile virus lineage 1 (Italy/2009) infected in pre-seeded Huh-7 cells assessed as inhibition of viral replication incubated for 48 hrs by immunodetection based plaque reduction assay; format: toxicity, cell-based; details: read-out: Selectivity Index
# [17] = tested on: Huh-7; test: Effect on formation of DENV replication complex in human Huh-7 cells assessed as reduction in expression of NS3 at 100 uM measured after 8 to 24 hrs by DAPI staining based confocal microscopy analysis; format: functional, cell-based; details: time 8-24 hrs
# How it was run: (§3)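 Huh-7 cells (1 × 10⁴) on coverslips infected with DENV-2 (MOI 0.05), treated (100 or 50 μM as listed), fixed in 4% paraformaldehyde at 8, 12, 16, 24 h; anti-NS3/anti-NS5 with Alexa 488/568 secondaries, DAPI; confocal, 5 random fields at 40×; % positive cells; 2-way ANOVA with Dunnett.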
# [18] = tested on: Huh-7; test: Effect on formation of DENV replication complex in human Huh-7 cells assessed as reduction in expression of NS5 at 100 uM measured after 8 to 24 hrs by DAPI staining based confocal microscopy analysis; format: functional, cell-based; details: time 8-24 hrs; how it was run: as §3
# [19] = tested on: Huh-7; test: Effect on formation of DENV replication complex in human Huh-7 cells assessed as reduction in NS5 translocation into nucleus at 100 uM measured after 16 to 24 hrs by DAPI staining based confocal microscopy analysis; format: functional, cell-based; details: time 16-24 hrs; how it was run: as §3
# [20] = tested on: Huh-7; test: Effect on formation of DENV replication complex in human Huh-7 cells assessed as reduction NS3 translocation into cytoplasm at 100 uM measured after 16 to 24 hrs by DAPI staining based confocal microscopy analysis; format: functional, cell-based; details: time 16-24 hrs; how it was run: as §3
# [21] = tested on: Huh-7; test: Cytotoxicity against human Huh-7 cells infected with SARS-COV-2 assessed as reduction in cell viability by celltiter-glo luminescent cell viability assay; format: cell-based; details: huh-7; how it was run: as §1
# [22] = tested on: SARS-CoV-2; test: Antiviral activity against SARS-COV 2 infected in human Huh-7 cells assessed as inhibition of viral replication at MOI of 0.01 and incubated after 2 hrs post infection for 48 hrs by direct yield reduction assay; format: functional, organism-based; details: Severe acute respiratory syndrome coronavirus 2, Huh-7
# [23] = Selectivity index, ratio of CC50 for human Huh-7 cells infected with SARS-COV-2 to IC50 for SARS-COV 2 infected in human Huh-7; format: toxicity; details: read-out: Selectivity Index
# [24] = tested on: Vero C1008; test: Cytotoxicity against African green monkey Vero E6 cells infected with SARS-COV-2 by celltiter-glo luminescent cell viability assay; format: cell-based; details: chlorocebus sabaeus, vero c1008; how it was run: as §1
# [25] = tested on: Caco-2; test: Cytotoxicity against human Caco2 cells infected with SARS-COV-2 assessed as reduction in cell viability by celltiter-glo luminescent cell viability assay; format: cell-based; how it was run: as §1
# [26] = tested on: SARS-CoV-2; test: Antiviral activity against SARS-COV 2 infected in human Caco-2 cells assessed as inhibition of viral replication at MOI of 0.01 and incubated after 2 hrs post infection for 48 hrs by immunodetection assay; format: functional, organism-based; details: Severe acute respiratory syndrome coronavirus 2, Caco-2
# [27] = Selectivity index, ratio of CC50 for human Caco-2 cells infected with SARS-COV-2 to IC50 of SARS-COV 2 infected in human Caco-2 cells; format: toxicity, cell-based; details: read-out: Selectivity Index
# [28] = tested on: SARS-CoV-2; test: Antiviral activity against SARS-COV 2 infected in monkey Vero E6 cells assessed as inhibition of viral replication at MOI of 0.01 and incubated after 2 hrs post infection for 48 hrs by direct yield reduction assay; format: functional, organism-based; details: Severe acute respiratory syndrome coronavirus 2, Vero C1008
# [29] = Selectivity index, ratio of CC50 for African green monkey Vero E6 cells infected with SARS-COV-2 to IC50 for SARS-COV 2 infected in monkey Vero E6 cells; format: toxicity, cell-based, Vero C1008; details: read-out: Selectivity Index
# [30] = tested on: Calu-3; test: Cytotoxicity against human Calu-3 cells infected with SARS-COV-2 by celltiter-glo luminescent cell viability assay; format: cell-based; details: calu-3; how it was run: as §1
# [31] = tested on: SARS-CoV-2; test: Antiviral activity against SARS-COV 2 infected in human Calu-3 cells assessed as inhibition of viral replication at MOI of 0.01 and incubated after 2 hrs post infection for 48 hrs by direct yield reduction assay; format: functional, organism-based; details: Severe acute respiratory syndrome coronavirus 2, Calu-3
# [32] = Selectivity index, ratio of CC50 for human Calu-3 cells infected with SARS-COV-2 to IC50 for SARS-COV 2 infected in human Calu-3 cells; format: toxicity, cell-based; details: read-out: Selectivity Index
# [33] = tested on: SARS-CoV-2; test: Antiviral activity against SARS-COV 2 infected in human Huh-7 cells; format: functional, organism-based; details: Severe acute respiratory syndrome coronavirus 2, Huh-7
# [34] = tested on: SARS-CoV-2; test: Antiviral activity against SARS-COV 2 infected in human Caco-2 cells; format: functional, organism-based; details: Severe acute respiratory syndrome coronavirus 2, Caco-2
# [35] = tested on: SARS-CoV-2; test: Antiviral activity against SARS-COV 2 infected in African green monkey Vero E6 cells; format: functional, organism-based; details: Severe acute respiratory syndrome coronavirus 2, Vero C1008
smiles,measurement,setting,value
CC(C)OC(=O)[C@H](C)N[P@](=O)(OC[C@H]1O[C@@H](n2ccc(=O)[nH]c2=O)[C@](C)(F)[C@@H]1O)Oc1ccccc1 [SOFOSBUVIR],CC50,[1],200 µM
same,IC50,[2],4.7 µM
same,IC50,[3],4.6 µM
same,selectivity ratio at 72 h,[4],42
same,selectivity ratio at 72 h,[5],43
same,selectivity ratio at 72 h,[6],50
same,IC50,[7],3.2 µM
same,IC50,[8],2.7 µM
same,IC50,[9],2 µM
same,selectivity ratio at 72 h,[10],62
same,selectivity ratio at 72 h,[11],74
same,selectivity ratio at 72 h,[12],100
same,IC50,[13],1.7 µM
same,IC50,[14],1.2 µM
same,selectivity ratio at 48 h,[15],117
same,selectivity ratio at 48 h,[16],166
same,Activity,[17],Active
same,Activity,[18],Active
same,Activity,[19],Active
same,Activity,[20],inactive
CCC(CC)COC(=O)[C@H](C)N[P@](=O)(OC[C@H]1O[C@@](C#N)(c2ccc3c(N)ncnn23)[C@H](O)[C@@H]1O)Oc1ccccc1 [REMDESIVIR],CC50,[21],77 µM
same,IC50,[22],0.004 µM
same,selectivity ratio,[23],19200
same,CC50,[24],166 µM
same,CC50,[25],80 µM
same,IC50,[26],0.01 µM
same,selectivity ratio,[27],8000
same,IC50,[28],6 µM
same,selectivity ratio,[29],28
same,CC50,[30],97 µM
same,IC50,[31],0.11 µM
same,selectivity ratio,[32],882
same,IC50,[33],0.002 µM
same,IC50,[34],0.38 µM
same,IC50,[35],26.9 µM
